The species named for assay [1] is Rattus norvegicus. As to the kind of experiment: Inhibition of lipid peroxidation in rat liver microsomes. Conditions: dose or concentration not given here. Format: functional. Further details: concentration or dose not given beside the values. A digest of the protocol:
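Wistar rat liver microsomes (2.0 mg protein) in 83.5 mM KCl, 37.2 mM Tris-HCl pH 7.4 with 1 mM ADP, 10 µM FeCl3, 0.02 mM NADPH; compound added in DMF, tested at 10^-5 M. 37 °C, 20 min. Malondialdehyde measured by thiobarbituric acid method, A532; % inhibition, mean ± SD, n = 3–6.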
In general terms: Liver microsomes are vesicles of endoplasmic reticulum, rich in cytochrome P450 enzymes.

Assay [2] concerns Rattus norvegicus. Description: Effect (10 mg/kg, iv) on coronary reperfusion-induced arrhythmias was assessed in anesthetized rats.(Intervals of ventricular tachycardia (VT)+ventricular fibrillation (VF) within 600 s. Format: functional, Cardiac ventricle.
For assay [3], the species on record is Rattus norvegicus. As to the kind of experiment: Inhibitory effect on production of active oxygen species by rat peritoneal exudate macrophages. In kind it is functional. Details: concentration or dose not given beside the values. An outline of the steps: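 Peritoneal exudate macrophages harvested 3 days after ip liquid paraffin (male Wistar rats), >90% viable. Assay: 125 mM sodium phosphate pH 6.5, 0.08 mM EDTA, 1.2 U LDH, 0.32 mM NADH, (2–3) × 10^6 cells, compound in DMF, 1 × 10^-4 M. Started with NADH.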

Assay [4] deals with Rattus norvegicus. Description: Effect (30 mg/kg, iv) on coronary reperfusion-induced arrhythmias was assessed in anesthetized rats.(Intervals of ventricular tachycardia (VT)+ventricular fibrillation (VF) within 600 s. Format: functional, Cardiac ventricle.
Assay [5] is filed under the species Rattus norvegicus. Description: Minimum effective dose of the compound. Conditions: read-out: MED. In kind it is functional.
Assay [6] is filed under the species Cavia porcellus. Description: Inhibitory activity on atrial contractility in isolated Guinea pig right atrea at 0.3 mg/mL concentration. Format: functional, Cardiac atrium. An outline of the steps:
(§1)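 Right atria from male Hartley guinea pigs (450–550 g), loaded at 0.5 g, in Tyrode's solution at 37 °C gassed with 95% O2/5% CO2. Equilibrated at least 30 min until rate stable within 5 beats/min; spontaneous rate and contractile force recorded on polygraph after compound addition.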

The test system of assay [7] is Rattus norvegicus. As to the kind of experiment: Change in arterial blood pressure was measured at 0.1 mg/kg dose(iv) in anesthetized rats. Format: functional, Artery. An outline of the steps:
(§2)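 Male Wistar rats, pentobarbital 60 mg/kg ip, supine. Compound suspended in saline with 1% olive oil and 1% Tween 80, injected via femoral vein. Femoral arterial pressure monitored 10 min after injection; change in mmHg, mean ± SE, n = 3–4.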

For assay [8], the system named is Rattus norvegicus. As to the kind of experiment: inhibitory activity was tested against anesthetized rats at 10 mg/kg. In kind it is functional.
The test system of assay [9] is Rattus norvegicus. Description: Effect (10 mg/kg, po) on coronary reperfusion-induced arrhythmias was assessed in anesthetized rats.(Intervals of ventricular tachycardia (VT)+ventricular fibrillation (VF) within 600 s. In kind it is functional, Cardiac ventricle. An outline of the steps:
(§3)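 Male Wistar rats (350–450 g) dosed orally 1 h before occlusion, then anesthetized with pentobarbital (60 mg/kg ip) and ventilated. LAD ligated 5 min, reperfused 10 min; VT plus VF durations summed within 600 s. Mean ± SE, n = 5–10; line 2 value is the minimum effective dose.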

The species named for assay [10] is Cavia porcellus. As to the kind of experiment: Inhibitory activity on atrial rate in isolated Guinea pig right atrea at 0.03 mg/mL concentration. In kind it is functional, Cardiac atrium. A digest of the protocol:
as §1

The species named for assay [11] is Cavia porcellus. Description: Inhibitory activity on atrial rate in isolated Guinea pig right atrea at 0.3 mg/mL concentration. In kind it is functional, Cardiac atrium. A digest of the protocol:
as §1

Assay [12] concerns Rattus norvegicus. As to the kind of experiment: inhibitory activity was tested against anesthetized rats at 100 mg/kg. Format: functional.
The test system of assay [13] is Rattus norvegicus. As to the kind of experiment: Effect (100 mg/kg, po) on coronary reperfusion-induced arrhythmias was assessed in anesthetized rats.(Intervals of ventricular tachycardia (VT)+ventricular fibrillation (VF) within 600 s. Format: functional, Cardiac ventricle. A digest of the protocol: as §3
For assay [14], the species on record is Cavia porcellus. Description: Inhibitory activity on atrial rate in isolated Guinea pig right atrea at 0.1 mg/mL concentration. In kind it is functional, Cardiac atrium. An outline of the steps: as §1
The species named for assay [15] is Cavia porcellus. Description: Inhibitory activity on atrial contractility in isolated Guinea pig right atrea at 0.03 mg/mL concentration. In kind it is functional, Cardiac atrium. An outline of the steps:
as §1

The test system of assay [16] is Rattus norvegicus. Description: Change in heart rate was measured at 0.1 mg/kg dose(iv) in anesthetized rats. In kind it is functional. An outline of the steps: (§4)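 Anesthetized male Wistar rats (pentobarbital 60 mg/kg ip); compound in saline/1% olive oil/1% Tween 80 given by femoral vein. Lead II ECG recorded and heart rate read by beat-to-beat tachograph for 10 min after dosing; change in beats/min, mean ± SE, n = 3–4.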

Assay [17] concerns Rattus norvegicus. As to the kind of experiment: Antiarrhythmic activity against anesthetized rats after intravenous administration. Format: functional, Heart.
Assay [18] relates to Rattus norvegicus. As to the kind of experiment: Antiarrhythmic activity against anesthetized rats after peroral administration. In kind it is functional, Heart. An outline of the steps:
as §3

Assay [19] is filed under the species Cavia porcellus. Description: Inhibitory activity on atrial contractility in isolated Guinea pig right atrea at 0.1 mg/mL concentration. In kind it is functional, Cardiac atrium. An outline of the steps:
as §1

For assay [20], the system named is Rattus norvegicus. As to the kind of experiment: Change in arterial blood pressure was measured at 0.3 mg/kg dose(iv) in anesthetized rats. In kind it is functional, Artery. An outline of the steps: as §2
Assay [21] deals with Rattus norvegicus. As to the kind of experiment: Change in heart rate was measured at 0.3 mg/kg dose(iv) in anesthetized rats. In kind it is functional. An outline of the steps: as §4
In assay [22] the test system is Rattus norvegicus. As to the kind of experiment: Effect (0.1 mg/kg, iv) on coronary reperfusion-induced arrhythmias was assessed in anesthetized rats.(Intervals of ventricular tachycardia (VT)+ventricular fibrillation (VF) within 600 s. In kind it is functional, Cardiac ventricle.
Assay [23] relates to Rattus norvegicus. Description: Effect (1 mg/kg, iv) on coronary reperfusion-induced arrhythmias was assessed in anesthetized rats.(Intervals of ventricular tachycardia (VT)+ventricular fibrillation (VF) within 600 s. Format: functional, Cardiac ventricle.

Broadly, the inhibition is the drop in the measured response relative to a control, in per cent. What is called Inhibition is the relative decrease from the control value, in per cent. As usually defined, the inhibition in vivo is the share of the control response that was lost under treatment.

Consider `CCCCCCCCCCCCCCCCC(=O)COC1=C(O)C(=O)OC1C(O)CO` (stereo not drawn), for which the inhibition in [1] was found to be 43%. Moreover, the Arrhythmias times in assay [2] was 521.

`CCCCCCCCCCCC1OCC(C2OC(=O)C(O)=C2OCC(C)=O)O1` (stereo not drawn) had an inhibition in [1] of 44%. For the same compound, in assay [2], the Arrhythmias times is 478.

As to `CCCCCCCCCCCCCCCCCCOC1=C(O)C(=O)OC1C(O)CO` (stereo not drawn), the Inhibition in assay [3] amounted to 53.3%. Also, the inhibition in [1] came out at 45%. The Arrhythmias times in assay [4] turned out to be 447.

`CCCCCCCCCCCCCCCCCCOC1=C(O)[C@@H](C(O)CO)OC1=O` (stereo partly drawn): the Inhibition in assay [3] was 87%; in assay [6], -39.9%; in [10] it was -1.8%; in assay [11], -13.6%; in [14] it was -6%; in assay [15], -10.7%. In assay [19], the Inhibition is -16.7%. Moreover, the minimal effective dose in assay [5] is 100 mg/kg. In addition, the Delta blood pressure is listed as -10 mmHg in [7] and -35.3 mmHg in assay [20]. The same compound gave an inhibition in vivo at 10 mg/kg in [8] of 20%. In addition, the Arrhythmias times was found to be 413.2 in assay [9], 39.4 in [13] and 238 in assay [22]. Further, in [12], the inhibition in vivo at 100 mg/kg worked out at 92%. The compound also had an inhibition in assay [1] of 88%. In addition, the Delta heart rate in assay [16] is -10 beats min-1; in [21] it was -55 beats min-1. The Efficacy in assay [17] is above 0.1 mg/kg; in assay [18] it was 10 mg/kg.

As for `CCCCCCCCCCCCCCC(=O)COC1=C(O)C(=O)OC1C(O)CO` (stereo not drawn), in [3], the Inhibition came out at 36.8%. The compound also yielded an inhibition in assay [1] of 65%. This compound also yielded an Arrhythmias times in assay [4] of 445.

Consider `CCCCCCCCCCCCCCOC1=C(O)C(=O)OC1C(O)CO` (stereo not drawn), for which the Inhibition in [3] is reported as 40.7%. Besides, the inhibition in [1] turned out to be 78%. In assay [2], this compound displayed an Arrhythmias times of 352.

In assay [1], `CCCCCCCCCCCCCCCCCCOC(=O)COC1=C(O)C(=O)OC1C(O)CO` (stereo not drawn) came in with an inhibition of 30%. Besides, the Arrhythmias times in [4] is 413.

As to `CCCCCCCCCCC(=O)COC1=C(O)C(=O)OC1C(O)CO` (stereo not drawn), in assay [3], the Inhibition worked out at 11.1%. In assay [1], this compound gave an inhibition of 88%. The Arrhythmias times in assay [23] is 205.

The values above are taken from ChEMBL document CHEMBL1125458, “3-O-alkylascorbic acids as free radical quenchers. 3. Protective effect on coronary occlusion-reperfusion induced arrhythmias in anesthetized rats” (1992).
